In assay [1] the target is T1, Protein farnesyltransferase (Bos taurus) (UniProt P29702+P49355). Kind of assay: Inhibition of FPTase at 100 nM using 5 uM Dansyl-GCVLS. The assay is classed as protein-complex assay. In outline:
(§1)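 Peptide-dependence study using purified bovine FPTase. Dansyl-GCVLS substrate concentration was varied with the inhibitor at a single fixed concentration, and activity was reported as percent enzyme inhibition.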

Assay [2] deals with T1, Protein farnesyltransferase (Bos taurus). Kind of assay: Inhibition of FPTase at 10 nM using 1 uM Dansyl-GCVLS. It counts as protein-complex assay. The method, boiled down: as §1
Assay [3] shares this target. Kind of assay: Inhibition of FPTase at 10 nM using 20 uM FPP as substrate. The assay is classed as protein-complex assay. In outline: (§2)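 FPP-dependence study using purified bovine FPTase. Dansyl-GCVLS peptide was held at a fixed level of […] while FPP concentration was varied. Inhibitor was tested at a single fixed concentration, and the read-out was percent inhibition of farnesylation.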

The target is the same in assay [4]. In words: Inhibition of FPTase at 10 nM using 0.5 uM Dansyl-GCVLS. The assay is classed as protein-complex assay. The method, boiled down: as §1
For assay [5] the target is unchanged. In words: Inhibition of FPTase at 10 nM using 10 uM Dansyl-GCVLS. The assay is classed as protein-complex assay. The method, boiled down: as §1
Assay [6] has the same target. In words: Inhibition of FPTase at 10 nM using 5 uM FPP as substrate. The assay is classed as protein-complex assay. In outline: as §2
The target is the same in assay [7]. In words: Inhibition of FPTase at 10 nM using 1 uM FPP as substrate. The assay is classed as protein-complex assay. The method, boiled down: as §2
For assay [8] the target is unchanged. Kind of assay: Inhibition of FPTase at 10 nM using 2 uM FPP as substrate. It counts as protein-complex assay. The method, boiled down:
as §2

For assay [9] the target is unchanged. In words: Inhibition of FPTase at 10 nM using 2 uM Dansyl-GCVLS. It counts as protein-complex assay. In outline: as §1
For assay [10] the target is unchanged. Kind of assay: Inhibition of FPTase at 10 nM using 20 uM Dansyl-GCVLS. The assay is classed as protein-complex assay. In outline: as §1
Assay [11] deals with Protein farnesyltransferase (Homo sapiens, UniProt P49354+P49356). In words: Inhibition of farnesylation of H-Ras in DLD-1 cells. It counts as functional, cell-based.
Assay [12] deals with Protein farnesyltransferase (Bos taurus, UniProt P29702+P49355). Kind of assay: In vitro inhibition of bovine Farnesyl transferase. It counts as protein-complex assay. The method, boiled down:
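Purified bovine FPTase, assayed as in ref 15, with dansyl-GCVLS peptide and FPP as substrates, both at […].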

The target of assay [13] is T1, Protein farnesyltransferase (Bos taurus). In words: Inhibition of FPTase at 10 nM using 10 uM FPP as substrate. The assay is classed as protein-complex assay. In outline: as §2
Assay [14] shares this target. Kind of assay: Inhibition of FPTase at 10 nM using 0.5 uM FPP as substrate. The assay is classed as protein-complex assay. In outline:
as §2

Assay [15] has the same target. In words: Inhibition of FPTase at 100 nM using 0.5 uM Dansyl-GCVLS. It counts as protein-complex assay. The method, boiled down:
as §1

Assay [16] has the same target. Kind of assay: Inhibition of FPTase at 100 nM using 1 uM Dansyl-GCVLS. The assay is classed as protein-complex assay. The method, boiled down: as §1
For assay [17] the target is unchanged. In words: Inhibition of FPTase at 100 nM using 20 uM FPP as substrate. It counts as protein-complex assay. The method, boiled down: as §2
The target is the same in assay [18]. Kind of assay: Inhibition of FPTase at 100 nM using 2 uM FPP as substrate. The assay is classed as protein-complex assay. In outline: as §2
Assay [19] has the same target. In words: Inhibition of FPTase at 100 nM using 10 uM FPP as substrate. It counts as protein-complex assay. The method, boiled down:
as §2

Assay [20] has the same target. In words: Inhibition of FPTase at 100 nM using 10 uM Dansyl-GCVLS. It counts as protein-complex assay. In outline:
as §1

For assay [21] the target is unchanged. Kind of assay: Inhibition of FPTase at 100 nM using 20 uM Dansyl-GCVLS. It counts as protein-complex assay. In outline: as §1
Assay [22] has the same target. In words: Inhibition of FPTase at 100 nM using 0.5 uM FPP as substrate.
The target is the same in assay [23]. In words: Inhibition of FPTase at 100 nM using 2 uM Dansyl-GCVLS. The assay is classed as protein-complex assay. In outline: as §1
Assay [24] shares this target. In words: Inhibition of FPTase at 100 nM using 5 uM FPP as substrate. It counts as protein-complex assay. In outline: as §2

Molecules are shown by their SMILES. Some results are limits rather than exact numbers.

The inhibition is how much of the control response was suppressed. Low readings indicate a weak effect, high ones a strong effect. The term IC50 denotes the concentration at which inhibition is half-maximal. `CC(C)=CCC/C(C)=C/CC/C(C)=C/CC(NCc1cncn1Cc1ccc(C#N)cc1)C(=O)NCc1ccccc1` (stereo not drawn): the inhibition in [1] (10 nM, in the assay text read “10 nM” for “100 nM”) was determined as 27%; in [2] it was 41%; in assay [3] it was 32%; in assay [4] it was 49%; in assay [5], 14%; in assay [6], 38%. In addition, the inhibition in assay [7] amounted to 55%; in assay [8], 42%; in assay [9] it was 38%; in [10] it was 3%; in [13] it was 36%; in [14] it was 54%. The IC50 in assay [11] was determined as 1000 nM; in assay [12], 6 nM.

For the molecule `CC(C)=CCC/C(C)=C/CC/C(C)=C/CC1C(=O)N(Cc2ccccc2)C(=O)N1Cc1cncn1C` (stereo not drawn), inhibition in assay [12] was half-maximal at 700 nM (IC50).

In the case of `CC(C)=CCC/C(C)=C/CC/C(C)=C/CC(NCc1cncn1Cc1ccc(C#N)cc1)C(=O)N[C@@H](Cc1ccccc1)C(=O)O` (stereo partly drawn), in assay [11], the IC50 is 5000 nM.

In the case of `CC(C)=CCC/C(C)=C/CC/C(C)=C/CC1C(=O)N(Cc2ccccc2)C(=O)N1Cc1cncn1Cc1ccc(C#N)cc1` (stereo not drawn), the IC50 in [12] worked out at 200 nM. In other words, the sub-micromolar range.

Regarding `CC(C)=CCC/C(C)=C/CC/C(C)=C/CC(NCc1cncn1C)C(=O)NCc1ccccc1` (stereo not drawn), in [12], the concentration for half-maximal inhibition (IC50) was more than 10000 nM.

For `CC(C)=CCC/C(C)=C/CC/C(C)=C/CC(C(=O)N[C@@H](Cc1ccccc1)C(=O)O)P(=O)(O)O` (stereo partly drawn), the inhibition in assay [1] was 34%; in [15], 43%; in assay [16] it was 42%; in assay [17] it was 10%; in assay [18], 37%; in assay [19] it was 9%. Besides, the inhibition in assay [20] stood at 33%; in assay [21], 38%; in [22], 80%; in assay [23], 41%; in [24] it was 9%; in assay [24] (in the assay text read “1 uM FPP” for “5 uM FPP”), 72%. The IC50 in assay [11] was more than 10000 nM; in assay [12], 83 nM.

In the case of `CC(C)=CCC/C(C)=C/CC/C(C)=C/CC(C(=O)N[C@@H](Cc1ccccc1)C(=O)O)N(Cc1cncn1C)S(=O)(=O)c1ccccc1` (stereo partly drawn), the IC50 amounted to 10000 nM in [11] and 470 nM in assay [12].

For the molecule `CC(C)=CCC/C(C)=C/CC/C(C)=C/CC(C(=O)NCc1ccccc1)N(Cc1cncn1C)S(=O)(=O)c1ccccc1` (stereo not drawn), the results for the half-inhibitory concentration (IC50) in assay [11] and in [12] were 1000 nM and 670 nM, respectively.

Turning to `CC(C)=CCC/C(C)=C/CC/C(C)=C/CC(C(=O)NCc1ccccc1)N(Cc1cncn1Cc1ccc(C#N)cc1)S(=O)(=O)c1ccccc1` (stereo not drawn), the results for the IC50 in assay [11] and in assay [12] were more than 10000 nM and 40 nM, respectively.
